Results from ChEMBL document CHEMBL1212759, “Antifungal activity of colistin against mucorales species in vitro and in a murine model of Rhizopus oryzae pulmonary infection” (Antimicrob Agents Chemother, 2010).
Calls of active or inactive are those of the source. The rule behind the calls is not given here.

Columns and labels:
[1] = tested on: Cunninghamella bertholletiae; test: Antimicrobial activity against Cunninghamella bertholletiae isolate 5633 after 24 hrs in RMPI 1640 medium by broth microdilution method; format: functional, organism-based
In short: (§1)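 Colistin was serially diluted from 64 to 0.06 μg/ml in RPMI 1640 with glucamine and without bicarbonate. Fresh spores from 48–72 h YAG plates were added at 0.5 × 10^4 to 4 × 10^4 cells/ml. Plates were incubated 24 h at 37°C. MIC was read visually as the lowest concentration giving 100% growth inhibition.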

[2] = tested on: Cunninghamella bertholletiae; test: Antimicrobial activity against Cunninghamella bertholletiae isolate 6694 after 24 hrs in RMPI 1640 medium by broth microdilution method; format: functional, organism-based; in short: as §1
Mucor circinelloides [3] = test: Antimicrobial activity against Mucor circinelloides isolate 4818 after 24 hrs in RMPI 1640 medium by broth microdilution method; format: functional, organism-based; in short: as §1
Rhizopus [4] = test: Antimicrobial activity against Rhizopus sp. isolate 4523 after 24 hrs in RMPI 1640 medium by broth microdilution method; format: functional, organism-based
In short: (§2)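 Broth microdilution in RPMI 1640 with […], without bicarbonate. Colistin was serially diluted 64 to 0.06 μg/ml. Spores came from YAG plates grown 48–72 h at 37°C, were filtered and counted, and were inoculated at 0.5 × 10^4 to 4 × 10^4 cells/ml. Plates were incubated 24 h at 37°C. MIC was read visually as the lowest concentration giving 100% growth inhibition.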

Rhizopus arrhizus [5] = test: Antimicrobial activity against Rhizopus oryzae isolate 5879 after 24 hrs in RMPI 1640 medium by broth microdilution method; format: functional, organism-based; in short: as §2
Rhizopus homothallicus [6] = test: Antimicrobial activity against Rhizopus homothallicus isolate 5910 after 24 hrs in RMPI 1640 medium by broth microdilution method; format: functional; in short: as §1
Rhizopus arrhizus [7] = test: Antimicrobial activity against Rhizopus oryzae isolate 5799 after 24 hrs in RMPI 1640 medium by broth microdilution method; format: functional, organism-based; in short: as §1
Rhizopus microsporus = test: Antimicrobial activity against Rhizopus microsporus isolate 6164 after 24 hrs in RMPI 1640 medium by broth microdilution method; format: functional; in short: as §1
Rhizopus arrhizus [8] = test: Antimicrobial activity against Rhizopus oryzae isolate 6093 after 24 hrs in RMPI 1640 medium by broth microdilution method; format: functional, organism-based; in short: as §2
Rhizopus homothallicus [9] = test: Antimicrobial activity against Rhizopus homothallicus isolate 6360 after 24 hrs in RMPI 1640 medium by broth microdilution method; format: functional; in short: as §1
Rhizopus [10] = test: Antimicrobial activity against […] isolate 6254 after 24 hrs in RMPI 1640 medium by broth microdilution method; format: functional, organism-based; in short: as §1
[11] = tested on: Cunninghamella bertholletiae; test: Antimicrobial activity against Cunninghamella bertholletiae isolate 5633 after 24 hrs in yeast nitrogen base complete medium by broth microdilution method; format: functional, organism-based
In short: (§3)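 Broth microdilution in YNB complete medium with colistin at 128 to 0.12 μg/ml. Freshly collected spores were inoculated at 0.5 × 10^4 to 4 × 10^4 cells/ml and incubated 24 h at 37°C. MIC was read visually as the lowest concentration with complete (100%) growth inhibition.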

[12] = tested on: Cunninghamella bertholletiae; test: Antimicrobial activity against Cunninghamella bertholletiae isolate 6694 after 24 hrs in yeast nitrogen base complete medium by broth microdilution method; format: functional, organism-based; in short: as §3
[13] = tested on: Cunninghamella bertholletiae; test: Antimicrobial activity against Cunninghamella bertholletiae isolate 6733 after 24 hrs in yeast nitrogen base complete medium by broth microdilution method; format: functional, organism-based; in short: as §3
Mucor circinelloides [14] = test: Antimicrobial activity against Mucor circinelloides isolate 4480 after 24 hrs in yeast nitrogen base complete medium by broth microdilution method; format: functional, organism-based; in short: as §3
Mucor circinelloides [15] = test: Antimicrobial activity against Mucor circinelloides isolate 4818 after 24 hrs in yeast nitrogen base complete medium by broth microdilution method; format: functional, organism-based; in short: as §3
Rhizopus arrhizus [16] = test: Antimicrobial activity against Rhizopus oryzae isolate 3140 after 24 hrs in yeast nitrogen base complete medium by broth microdilution method; format: functional, organism-based; in short: as §3
Rhizopus arrhizus [17] = test: Antimicrobial activity against Rhizopus oryzae isolate 5879 after 24 hrs in yeast nitrogen base complete medium by broth microdilution method; format: functional, organism-based
In short: (§4)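 Microdilution was done in yeast nitrogen base complete medium, with colistin serially diluted 128 to 0.12 μg/ml. Spores were harvested from YAG plates (48–72 h, 37°C), washed, filtered and counted, then added at 0.5 × 10^4 to 4 × 10^4 cells/ml. After 24 h at 37°C, MIC was taken visually as the lowest concentration with complete growth inhibition.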

Rhizopus homothallicus [18] = test: Antimicrobial activity against Rhizopus homothallicus isolate 5790 after 24 hrs in yeast nitrogen base complete medium by broth microdilution method; format: functional; in short: as §3
Rhizopus homothallicus [19] = test: Antimicrobial activity against Rhizopus homothallicus isolate 5910 after 24 hrs in yeast nitrogen base complete medium by broth microdilution method; format: functional; in short: as §3
Rhizopus arrhizus [20] = test: Antimicrobial activity against Rhizopus oryzae isolate 5799 after 24 hrs in yeast nitrogen base complete medium by broth microdilution method; format: functional, organism-based; in short: as §4
Rhizopus arrhizus [21] = test: Antimicrobial activity against Rhizopus oryzae isolate 5496 after 24 hrs in yeast nitrogen base complete medium by broth microdilution method; format: functional, organism-based; in short: as §3
Rhizopus [22] = test: Antimicrobial activity against […] isolate 6254 after 24 hrs in yeast nitrogen base complete medium by broth microdilution method; format: functional, organism-based; in short: as §3
Rhizopus arrhizus [23] = test: Antimicrobial activity against Rhizopus oryzae at 8 ug/disk after 24 hrs by disk diffusion method; format: functional, organism-based
In short: (§5)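 Paper disks loaded with 8, 16 or 32 μg colistin were placed on agar plates inoculated with 200 μl of a 10^6 cells/ml R. oryzae spore suspension. After 24 h at 37°C, the diameter of the inhibition zone was measured.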

Rhizopus arrhizus [24] = test: Antimicrobial activity against Rhizopus oryzae at 32 ug/disk after 24 hrs by disk diffusion method; format: functional, organism-based; in short: as §5
Rhizopus arrhizus [25] = test: Antimicrobial activity against Rhizopus oryzae assessed as reduction in hyphal viability at 8 ug/ml up to 6 hrs by XTT assay; format: functional, organism-based
In short: (§6)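 R. oryzae mycelia were shaken at 37°C in RPMI 1640 with colistin, amphotericin B or both; drug-free RPMI served as control. At 0, 2, 6 and 24 h, pellets received XTT (1 mg) plus menadione (0.17 mg) in 1 ml PBS for 1 h at 37°C, then OD405 was read. Viability is drug OD405 divided by control OD405; at least three experiments.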

Rhizopus arrhizus [26] = test: Antimicrobial activity against Rhizopus oryzae assessed as reduction in hyphal viability at 8 ug/ml after 24 hrs by XTT assay; format: functional, organism-based; in short: as §6
Rhizopus arrhizus [27] = test: Antimicrobial activity against Rhizopus oryzae assessed as vacuolar and plasma membrane damage at 32 ug/ml by FM4-64 staining; format: functional, organism-based
In short: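 Germlings at 5 × 10^6/ml were loaded with 5 μM FM4-64 in RPMI 1640 for 30 min at 30°C in the dark. After washing in PBS, they were exposed to colistin at the MIC and MFC, or drug-free RPMI, for 60 min at 37°C. Membranes were viewed by fluorescence microscopy with a rhodamine filter.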

In the case of COLISTIN, the MFC [1] is reported as 64 µg/mL, the MIC [1] is reported as 16 µg/mL and the MFC [2] is reported as 64 µg/mL. The MIC [2] was 16 µg/mL, the MFC (Mucor circinelloides [3]) was 32 µg/mL and the MIC (Mucor circinelloides [3]) was 32 µg/mL. The MFC (Rhizopus [4]) was 64 µg/mL, the MIC (Rhizopus [4]) was 16 µg/mL and the MFC (Rhizopus arrhizus [5]) was 32 µg/mL. The MIC (Rhizopus arrhizus [5]) was 32 µg/mL, the MFC (Rhizopus homothallicus [6]) was 32 µg/mL and the MIC (Rhizopus homothallicus [6]) was 32 µg/mL. For the same sequence, the MFC (Rhizopus arrhizus [7]) was 32 µg/mL, the MIC (Rhizopus arrhizus [7]) was 8 µg/mL and the MFC (Rhizopus microsporus) was 64 µg/mL. The MIC (Rhizopus microsporus) was 32 µg/mL, the MFC (Rhizopus arrhizus [8]) was 32 µg/mL and the MIC (Rhizopus arrhizus [8]) was 16 µg/mL. It also gave an MFC (Rhizopus homothallicus [9]) of 64 µg/mL, an MIC (Rhizopus homothallicus [9]) of 32 µg/mL and an MFC (Rhizopus [10]) of 32 µg/mL. For the same sequence, the MIC (Rhizopus [10]) was 16 µg/mL, the MFC [11] was over 128 µg/mL and the MIC [11] was 128 µg/mL. It also gave an MFC [12] of over 128 µg/mL, an MIC [12] of 128 µg/mL and an MFC [13] of over 128 µg/mL. The MIC [13] was 128 µg/mL, the MFC (Mucor circinelloides [14]) was over 128 µg/mL and the MIC (Mucor circinelloides [14]) was 128 µg/mL. The MFC (Mucor circinelloides [15]) was over 128 µg/mL, the MIC (Mucor circinelloides [15]) was 128 µg/mL and the MFC (Rhizopus arrhizus [16]) was over 128 µg/mL. For the same sequence, the MIC (Rhizopus arrhizus [16]) was 128 µg/mL, the MFC (Rhizopus arrhizus [17]) was over 128 µg/mL and the MIC (Rhizopus arrhizus [17]) was 128 µg/mL. The MFC (Rhizopus homothallicus [18]) was over 128 µg/mL, the MIC (Rhizopus homothallicus [18]) was 128 µg/mL and the MFC (Rhizopus homothallicus [19]) was over 128 µg/mL. It also gave an MIC (Rhizopus homothallicus [19]) of 128 µg/mL, an MFC (Rhizopus arrhizus [20]) of over 128 µg/mL and an MIC (Rhizopus arrhizus [20]) of 128 µg/mL. The MFC (Rhizopus arrhizus [21]) was over 128 µg/mL, the MIC (Rhizopus arrhizus [21]) was 128 µg/mL and the MFC (Rhizopus [22]) was over 128 µg/mL. It also gave an MIC (Rhizopus [22]) of 128 µg/mL, an inhibition zone (IZ) (Rhizopus arrhizus [23]) of 18 mm and an inhibition zone (IZ) (Rhizopus arrhizus [24]) of 21 mm. For the same sequence, the inhibition (Rhizopus arrhizus [25]) was 45%, the inhibition (Rhizopus arrhizus [26]) was “inactive” and the Activity (Rhizopus arrhizus [27]) was “Active”.
